Source: ChEMBL document CHEMBL1126293, “Substrate specificity of isopenicillin N synthase” (J Med Chem, 1992)

Columns and labels:
[1] = molecular target: T1, Isopenicillin N synthase (Penicillium chrysogenum) (UniProt P08703); assay: Anti Micrococcus luteus activity was tested for inhibition of Isopenicillin N synthetase (isopenicillin N synthase); yes
T1 sequence (whole entry): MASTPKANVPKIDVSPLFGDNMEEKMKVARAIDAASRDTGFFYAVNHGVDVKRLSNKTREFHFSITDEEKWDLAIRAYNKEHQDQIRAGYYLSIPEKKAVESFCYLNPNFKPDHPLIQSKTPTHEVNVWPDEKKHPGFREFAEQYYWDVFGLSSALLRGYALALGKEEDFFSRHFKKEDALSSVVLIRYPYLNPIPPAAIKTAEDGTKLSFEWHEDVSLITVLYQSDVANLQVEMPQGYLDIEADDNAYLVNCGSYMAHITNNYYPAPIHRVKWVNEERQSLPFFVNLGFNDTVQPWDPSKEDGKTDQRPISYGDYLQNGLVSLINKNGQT
In short: (§1)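 Peptide added at a known amount to a standard IPNS reaction mixture with ACV as substrate before starting the reaction with enzyme. Applied to peptides not converted to an anti-M. luteus product. Percent inhibition derived from the ratio of reaction rates with and without the peptide.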

[2] = Antibiotic activity against Micrococcus luteus (ATCC 9341 strain); assay type: functional
In short: (§2)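 Peptides at 0.3 mM incubated with purified IPNS in Tris-HCl pH 8.0 containing KCl, MgSO4, FeSO4, ascorbate and DTT, at 25 °C for 2–20 min in quadruplicate, then stopped with ethanol. Samples with and without penicillinase went into wells on M. luteus ATCC 9341 lawns, incubated overnight at 37 °C, and inhibition zones were read. Peptides giving no product were retested for 1 h at 3 mM.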

[3] = molecular target: T2, Regulatory protein BlaR1 (Bacillus licheniformis) (UniProt P12287); assay: Beta-lactamase induction in Bacillus licheniformis
T2 sequence (whole entry): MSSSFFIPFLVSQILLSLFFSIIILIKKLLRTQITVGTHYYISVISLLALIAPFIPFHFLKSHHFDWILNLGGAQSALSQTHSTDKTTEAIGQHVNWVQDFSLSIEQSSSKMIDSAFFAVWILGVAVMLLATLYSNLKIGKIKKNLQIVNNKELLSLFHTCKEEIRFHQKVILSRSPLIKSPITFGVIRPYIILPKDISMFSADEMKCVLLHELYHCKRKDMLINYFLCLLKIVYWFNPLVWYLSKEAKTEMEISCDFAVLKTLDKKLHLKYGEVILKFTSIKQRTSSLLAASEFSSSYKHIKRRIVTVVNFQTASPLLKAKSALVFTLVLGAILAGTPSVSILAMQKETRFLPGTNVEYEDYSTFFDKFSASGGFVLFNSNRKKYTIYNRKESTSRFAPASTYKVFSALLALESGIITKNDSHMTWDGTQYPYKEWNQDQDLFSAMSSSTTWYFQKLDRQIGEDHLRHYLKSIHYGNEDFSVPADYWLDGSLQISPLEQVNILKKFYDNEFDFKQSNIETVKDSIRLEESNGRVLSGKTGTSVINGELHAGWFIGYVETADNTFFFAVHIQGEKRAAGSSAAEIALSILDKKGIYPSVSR
In short: (§3)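 Ethanol-stopped IPNS reactions (peptide 0.3 mM, 25 °C) were mixed 1:1 with log-phase B. licheniformis ATCC 14580 diluted to 30 Klett units and incubated for 2 h at 30 °C. Tylosin was added, then after 15 min nitrocefin, with A492 read over 30 min. β-Lactam was quantified by β-lactamase synthesis relative to penicillin G.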

[4] = molecular target: T1, Isopenicillin N synthase (Penicillium chrysogenum); assay: Anti-micrococcus luteus activity was tested for inhibition of isopenicillin N synthetase.; conditions: Penicillium chrysogenum (Penicillium notatum); in short: as §1
[5] = molecular target: T1, Isopenicillin N synthase (Penicillium chrysogenum); assay: Anti Micrococcus luteus activity was tested for inhibition of IPNS (isopenicillin N synthase); no; in short: as §1
Micrococcus luteus [6] = assay: In vitro antibiotic activity against Micrococcus luteus(ATCC 9341 stain).; assay type: functional, organism-based; in short: as §2
[7] = molecular target: T2, Regulatory protein BlaR1 (Bacillus licheniformis); assay: The compound was tested for Beta-lactamase induction in B. licheniformis; +; in short: as §3
Micrococcus luteus [8] = assay: The compound was tested for the antibiotic activity against Micrococcus luteus(ATCC 9341 stain); no; assay type: functional, organism-based; in short: as §2

Row | Structure (SMILES) | Activity [1] | Beta-lactamase induction [3] | Activity [4] | Antibiotic activity [2] | other results
1 | N[C@@H](CCCC(=O)N[C@@H](CSSC[C@H](NC(=O)CCC[C@H](N)C(=O)O)C(=O)N[C@H](C(=O)O)C(C(F)(F)F)C(F)(F)F)C(=O)N[C@H](C(=O)O)C(C(F)(F)F)C(F)(F)F)C(=O)O | Yes | – | – | No activity | –
2 | CC(C)[C@@H](NC(=O)[C@H](CS)NC(=O)Cc1ccc(O)cc1)C(=O)O | – | + | No activity | No activity | –
3 | CC(C)[C@@H](NC(=O)[C@H](CSSC[C@H](NC(=O)CCCCN)C(=O)N[C@@H](C(=O)O)C(C)C)NC(=O)CCCCN)C(=O)O | – | – | – | – | Activity [5]: No activity; Antibiotic activity (Micrococcus luteus [6]): Yes; Beta-lactamase induction [7]: +
4 | N[C@@H](CCCC(=O)N[C@@H](CSSC[C@H](NC(=O)CCC[C@H](N)C(=O)O)C(=O)NC(C(=O)O)C(C(F)(F)F)C(F)(F)F)C(=O)NC(C(=O)O)C(C(F)(F)F)C(F)(F)F)C(=O)O (stereo in doubt; 62) | Yes | – | – | No activity | –
5 | CC(C)[C@@H](NC(=O)[C@H](CSSC[C@H](NC(=O)Cc1cccc(N)c1)C(=O)N[C@@H](C(=O)O)C(C)C)NC(=O)Cc1cccc(N)c1)C(=O)O | – | + | No activity | – | Antibiotic activity (Micrococcus luteus [6]): Yes
6 | N[C@@H](CCCC(=O)NC(CSSCC(NC(=O)CCC[C@H](N)C(=O)O)C(=O)N[C@H](CCl)C(=O)O)C(=O)N[C@H](CCl)C(=O)O)C(=O)O (stereo partly specified) | Yes | – | – | No activity | –
7 | N[C@@H](CCCC(=O)NC(CSSCC(NC(=O)CCC[C@H](N)C(=O)O)C(=O)N[C@H](Cc1ccc(O)cc1)C(=O)O)C(=O)N[C@H](Cc1ccc(O)cc1)C(=O)O)C(=O)O (stereo partly specified) | Yes | – | – | – | Antibiotic activity (Micrococcus luteus [8]): No activity
8 | CC(O)[C@@H](NC(=O)C(CSSCC(NC(=O)CCC[C@H](N)C(=O)O)C(=O)N[C@@H](C(=O)O)C(C)O)NC(=O)CCC[C@H](N)C(=O)O)C(=O)O (stereo partly specified) | – | – | No activity | – | Antibiotic activity (Micrococcus luteus [8]): No activity
9 | N[C@@H](CCCC(=O)NC(CSSCC(NC(=O)CCC[C@H](N)C(=O)O)C(=O)N[C@H](Cc1c[nH]c2ccccc12)C(=O)O)C(=O)N[C@H](Cc1c[nH]c2ccccc12)C(=O)O)C(=O)O (stereo partly specified) | Yes | – | – | No activity | –
10 | CC(C)[C@@H](NC(=O)[C@H](CS)NC(=O)CCC[C@@H](N)C(=O)O)C(=O)O | – | + | No activity | – | Antibiotic activity (Micrococcus luteus [6]): Yes
11 | N[C@@H](CCCC(=O)N[C@@H](CS)C(=O)NCC(=O)O)C(=O)O | Yes | – | – | No activity | –
12 | CC(C)[C@@H](NC(=O)[C@H](CSSC[C@H](NC(=O)C(N)c1cccc(C(=O)O)c1)C(=O)N[C@@H](C(=O)O)C(C)C)NC(=O)C(N)c1cccc(C(=O)O)c1)C(=O)O (stereo partly specified) | – | + | No activity | No activity | –
13 | CC(C)[C@@H](NC(=O)[C@H](CSSC[C@H](NC(=O)[C@@H]1CCCN1)C(=O)N[C@@H](C(=O)O)C(C)C)NC(=O)[C@@H]1CCCN1)C(=O)O | – | – | – | No activity | Activity [5]: No activity
14 | CC(C)[C@@H](NC(=O)[C@@H](CS)NC(=O)CCC[C@H](N)C(=O)O)C(=O)O | – | + | No activity | No activity | –
15 | N[C@@H](CCCC(=O)N[C@@H](CSSC[C@H](NC(=O)CCC[C@H](N)C(=O)O)C(=O)NC(C(=O)O)C(C(F)(F)F)C(F)(F)F)C(=O)NC(C(=O)O)C(C(F)(F)F)C(F)(F)F)C(=O)O (stereo in doubt; 63) | Yes | – | – | No activity | –
16 | CC(C)[C@@H](NC(=O)[C@H](CO)NC(=O)CCC[C@H](N)C(=O)O)C(=O)O | – | + | No activity | No activity | –
17 | CC(C)[C@@H](NC(=O)[C@H](CS)NC(=O)CCC[C@H](N)C(=O)O)C(=O)O | – | + | No activity | – | –
18 | CC(C)[C@@H](NC(=O)[C@H](CSSC[C@H](NC(=O)c1cccc(C(N)C(=O)O)c1)C(=O)N[C@@H](C(=O)O)C(C)C)NC(=O)c1cccc(C(N)C(=O)O)c1)C(=O)O (stereo partly specified) | – | + | No activity | – | Antibiotic activity (Micrococcus luteus [6]): Yes

More lines, main results first:

Row | Activity [1] | Beta-lactamase induction [3] | Activity [4] | Structure (SMILES) | Antibiotic activity [2] | other results
19 | – | + | No activity | CC(C)[C@@H](NC(=O)[C@H](C)NC(=O)CCC[C@H](N)C(=O)O)C(=O)O | No activity | –
20 | – | + | No activity | CC(C)[C@@H](NC(=O)[C@H](CSSC[C@H](NC(=O)CCC[C@H](N)C(=O)O)C(=O)N[C@@H](C(=O)O)C(C)C)NC(=O)CCC[C@H](N)C(=O)O)C(=O)O | – | Antibiotic activity (Micrococcus luteus [6]): Yes
21 | – | + | No activity | CC(C)[C@@H](NC(=O)[C@H](CSSC[C@H](NC(=O)CCCCCCN)C(=O)N[C@@H](C(=O)O)C(C)C)NC(=O)CCCCCCN)C(=O)O | – | Antibiotic activity (Micrococcus luteus [6]): Yes
22 | – | + | No activity | CC(C)[C@@H](NC(=O)[C@H](CSSC[C@H](NC(=O)CCCCCN)C(=O)N[C@@H](C(=O)O)C(C)C)NC(=O)CCCCCN)C(=O)O | – | Antibiotic activity (Micrococcus luteus [6]): Yes
23 | – | + | No activity | CC(C)[C@@H](NC(=O)[C@H](CSSC[C@H](NC(=O)OCc1ccccc1)C(=O)N[C@@H](C(=O)O)C(C)C)NC(=O)OCc1ccccc1)C(=O)O | No activity | –
24 | Yes | – | – | CC(C)[C@@H](NC(=O)[C@@H](N)CSSC[C@H](N)C(=O)N[C@@H](C(=O)O)C(C)C)C(=O)O | No activity | –
